What all share (assay type): functional
Test [1] concerns Staphylococcus aureus. In words: Antibacterial activity against methicillin-resistant Staphylococcus aureus ATCC 43300 after 24 hrs. The conditions noted are these: ATCC 43300, 24 h. Put shortly:
(§1)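 Compounds were dissolved in dimethylformamide/propyleneglycol (0.5:9.5) and serially diluted twofold in Mueller–Hinton broth at pH 7.4, from 100 down to 0.78. Inocula came from 24 h broth cultures grown at 37 °C, with a final inoculum of 10⁵ CFU/ml. Tubes were incubated for 24 h at 37 °C alongside inoculated-broth and solvent controls. The MIC was read as the last tube showing no growth.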

Test [2] relates to Staphylococcus aureus. The experiment in a line: Antibacterial activity against methicillin-resistant Staphylococcus aureus isolate after 24 hrs. The method, boiled down: as §1
In test [3] the test system is Candida albicans. The experiment in a line: Antifungal activity against Candida albicans ATCC 10145 after 48 hrs. The conditions noted are these: ATCC 10145, 48 h. Put shortly:
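Yeast maintained in Sabouraud dextrose broth, 24 h at 25 °C; testing by twofold serial dilution in Sabouraud dextrose broth, pH 7.4, final inoculum 10⁴ CFU/ml. Compounds in dimethylformamide/propyleneglycol (0.5:9.5), diluted in medium from 100 to 0.78 (100, 50, 25, 12.5, 6.25, 3.12, 1.56, 0.78).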

The test system of test [4] is Escherichia coli. The experiment in a line: Antibacterial activity against Escherichia coli ATCC 23556 after 24 hrs. The note with it: ATCC 23556, 24 h. The method, boiled down: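 Twofold serial broth dilution in Mueller–Hinton broth, pH 7.4; compounds dissolved in dimethylformamide/propyleneglycol (0.5:9.5), diluted in medium from 100 down to 0.78 (100, 50, 25, 12.5, 6.25, 3.12, 1.56, 0.78). Inoculum 10⁵ CFU/ml from 24 h broth cultures. Incubated 24 h at 37 °C; MIC taken as last tube without growth. Inoculated broth-only tubes as controls.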

The subject of test [5] is Staphylococcus aureus. The experiment in a line: Antibacterial activity against Staphylococcus aureus ATCC 25923 after 24 hrs. The note with it: ATCC 25923, 24 h. Put shortly: as §1

Converted amounts (≈) assume the structure as drawn.

In the case of `O=C(CN1C(=O)S/C(=C\c2sc(Cl)nc2Cl)C1=O)c1ccccc1`, the MIC in test [1] was determined as 6.25 µg/mL (≈ 15.7 µM); in test [2] it was 6.25 µg/mL (≈ 15.7 µM); in test [3], 12.5 µg/mL (≈ 31.3 µM); in test [4], 25 µg/mL (≈ 62.6 µM); in test [5], 6.25 µg/mL (≈ 15.7 µM).

For the compound `CC1(C)S[C@@H]2[C@H](NC(=O)[C@H](N)c3ccccc3)C(=O)N2[C@H]1C(=O)O` [AMPICILLIN], the MIC in test [1] was found to be 1.56 µg/mL (≈ 4.46 µM); in test [2] it was 1.56 µg/mL (≈ 4.46 µM); in test [4] it was 25 µg/mL (≈ 71.5 µM); in test [5] it was 6.25 µg/mL (≈ 17.9 µM).

As to `O=C1S/C(=C\c2sc(Cl)nc2Cl)C(=O)N1Cc1ccccc1`, the MIC in test [1] stood at 6.25 µg/mL (≈ 16.8 µM); in test [2], 12.5 µg/mL (≈ 33.7 µM); in test [3], 6.25 µg/mL (≈ 16.8 µM); in test [4] it was 25 µg/mL (≈ 67.3 µM); in test [5] it was 12.5 µg/mL (≈ 33.7 µM).

Turning to `O=C1S/C(=C\c2sc(Cl)nc2Cl)C(=O)N1Cc1ccc(Cl)cc1Cl`, the MIC is 12.5 µg/mL (≈ 28.4 µM) in test [1]; 12.5 µg/mL (≈ 28.4 µM) in test [2]; 6.25 µg/mL (≈ 14.2 µM) in test [3]; 25 µg/mL (≈ 56.8 µM) in test [4]; 12.5 µg/mL (≈ 28.4 µM) in test [5].

`O=C(CN1C(=O)S/C(=C\c2sc(Cl)nc2Cl)C1=O)c1ccc([N+](=O)[O-])cc1`: the MIC came to 12.5 µg/mL (≈ 28.1 µM) in test [1]; 12.5 µg/mL (≈ 28.1 µM) in test [2]; 6.25 µg/mL (≈ 14.1 µM) in test [3]; 25 µg/mL (≈ 56.3 µM) in test [4]; 12.5 µg/mL (≈ 28.1 µM) in test [5].

With `O=C(CN1C(=O)S/C(=C\c2sc(Cl)nc2Cl)C1=O)c1ccc(F)cc1`, the minimum inhibitory concentration (MIC) in test [1] came out at 6.25 µg/mL (≈ 15 µM); in test [2], 6.25 µg/mL (≈ 15 µM); in test [3] it was 12.5 µg/mL (≈ 30 µM); in test [4] it was 6.25 µg/mL (≈ 15 µM); in test [5], 6.25 µg/mL (≈ 15 µM).

In the case of `O=C(CN1C(=O)S/C(=C/c2sc(Cl)nc2Cl)C1=O)c1ccc(Cl)cc1`, the minimum inhibitory concentration (MIC) in test [1] was determined as 12.5 µg/mL (≈ 28.8 µM); in test [2], 6.25 µg/mL (≈ 14.4 µM); in test [3], 6.25 µg/mL (≈ 14.4 µM); in test [4], 50 µg/mL (≈ 115 µM); in test [5], 12.5 µg/mL (≈ 28.8 µM).

With `O=C(CN1C(=O)S/C(=C\c2sc(Cl)nc2Cl)C1=O)c1ccc(Cl)cc1Cl`, the MIC in test [1] stood at 12.5 µg/mL (≈ 26.7 µM); in test [2], 12.5 µg/mL (≈ 26.7 µM); in test [3], 12.5 µg/mL (≈ 26.7 µM); in test [4] it was 25 µg/mL (≈ 53.4 µM); in test [5] it was 12.5 µg/mL (≈ 26.7 µM).

Regarding `O=C1S/C(=C\c2sc(Cl)nc2Cl)C(=O)N1Cc1ccc(Br)cc1`, the MIC in test [1] amounted to 12.5 µg/mL (≈ 27.8 µM); in test [2] it was 6.25 µg/mL (≈ 13.9 µM); in test [3] it was 6.25 µg/mL (≈ 13.9 µM); in test [4] it was 25 µg/mL (≈ 55.5 µM); in test [5] it was 6.25 µg/mL (≈ 13.9 µM).

On to `O=C(CN1C(=O)S/C(=C\c2sc(Cl)nc2Cl)C1=O)c1ccc(Br)cc1`, for which the MIC is 6.25 µg/mL (≈ 13.1 µM) in test [1]; 12.5 µg/mL (≈ 26.1 µM) in test [2]; 6.25 µg/mL (≈ 13.1 µM) in test [3]; 6.25 µg/mL (≈ 13.1 µM) in test [4]; 12.5 µg/mL (≈ 26.1 µM) in test [5].

Take `O=C1S/C(=C\c2sc(Cl)nc2Cl)C(=O)N1Cc1ccc(F)cc1`: the MIC in test [1] worked out at 6.25 µg/mL (≈ 16.1 µM); in test [2], 6.25 µg/mL (≈ 16.1 µM); in test [3] it was 12.5 µg/mL (≈ 32.1 µM); in test [4] it was 25 µg/mL (≈ 64.2 µM); in test [5] it was 6.25 µg/mL (≈ 16.1 µM).

`O=C1S/C(=C\c2sc(Cl)nc2Cl)C(=O)N1Cc1ccc([N+](=O)[O-])cc1`: the MIC in test [1] amounted to 6.25 µg/mL (≈ 15 µM); in test [2], 12.5 µg/mL (≈ 30 µM); in test [3], 12.5 µg/mL (≈ 30 µM); in test [4], 25 µg/mL (≈ 60.1 µM); in test [5] it was 6.25 µg/mL (≈ 15 µM).

Take `O=C(CN1C(=O)S/C(=C/c2sc(Cl)nc2Cl)C1=O)c1ccc(Cl)cc1Cl`: the MIC in test [1] came out at 12.5 µg/mL (≈ 26.7 µM); in test [2], 12.5 µg/mL (≈ 26.7 µM); in test [3], 12.5 µg/mL (≈ 26.7 µM); in test [4], 25 µg/mL (≈ 53.4 µM); in test [5], 12.5 µg/mL (≈ 26.7 µM).

Regarding `O=C1S/C(=C\c2sc(Cl)nc2Cl)C(=O)N1Cc1ccc(Cl)cc1`, the MIC in test [1] stood at 6.25 µg/mL (≈ 15.4 µM); in test [2], 6.25 µg/mL (≈ 15.4 µM); in test [3], 6.25 µg/mL (≈ 15.4 µM); in test [4], 25 µg/mL (≈ 61.6 µM); in test [5], 6.25 µg/mL (≈ 15.4 µM).

Turning to `Clc1ccc(COC(Cn2ccnc2)c2ccc(Cl)cc2Cl)c(Cl)c1` (stereo unspecified) [MICONAZOLE], the MIC in test [1] was 6.25 µg/mL (≈ 15 µM); in test [3], 25 µg/mL (≈ 60.1 µM).

Take `O=C(CN1C(=O)S/C(=C\c2sc(Cl)nc2Cl)C1=O)c1ccc(Cl)cc1`: the MIC in test [1] worked out at 6.25 µg/mL (≈ 14.4 µM); in test [2], 6.25 µg/mL (≈ 14.4 µM); in test [3], 6.25 µg/mL (≈ 14.4 µM); in test [4] it was 25 µg/mL (≈ 57.6 µM); in test [5], 6.25 µg/mL (≈ 14.4 µM).

As a reminder, the MIC is the smallest concentration in the dilution series that meets the test's criterion for growth inhibition.
